The species named for one experiment is Homo sapiens. As to the kind of experiment: Ratio of RBA for human recombinant ER beta to RBA for human recombinant ER alpha. Put shortly:
(§1)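 Human recombinant ERα or ERβ, 0.5 µg/tube, in buffer of 20 mM Tris–HCl pH 8.0, 0.3 M NaCl, 1 mM EDTA, 10 mM 2-mercaptoethanol, 0.2 mM PMSF. Incubated with 4 nM [6,7-³H]17β-estradiol ± unlabeled competitor, 4 °C, 18 h, in duplicate. Collected on nitrocellulose filter, washed, read by liquid scintillation. RBA taken with estradiol as 100; […] is the ERβ/ERα RBA ratio.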

Experiment [1] has as its system MCF7. Put plainly: Estrogenic activity in human MCF7 cells assessed as increase in cell proliferation incubated for 4 days by WST-8 assay relative to estradiol. It is filed as functional. The settings on record: MCF7, 96 h. Put shortly:
(§2)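 MCF-7 cells kept in D-MEM with 10% FBS at 37 °C, 5% CO2. Before assay, switched to phenol red-free low-glucose D-MEM with 5% sFBS and seeded at 2000 cells/well. Serial dilutions, 1×10^-13 to 1×10^-6 M, given alone, DMSO as control. 4 days in triplicate, medium replaced after 2 days. WST-8 added, absorbance at 450 nm after 2–4 h. EC50 from sigmoidal curves; Emax relative to E2 as 100.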

Experiment [2] deals with MCF7. Put plainly: Anti-estrogenic activity in human MCF7 cells assessed as reduction in estradiol-induced increase in cell proliferation incubated for 4 days by WST-8 assay. In kind it is functional, cell-based. The settings on record: MCF7, 96 h. The method, boiled down: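 MCF-7 cells in phenol red-free low-glucose D-MEM with 5% sFBS, 2000 cells/well. Serial dilutions, 1×10^-13 to 1×10^-6 M, given with 0.1 nM estradiol, DMSO as control. 4 days in triplicate, medium with compound and estradiol renewed at day 2. Growth read by WST-8, absorbance at 450 nm after 2–4 h. IC50 from sigmoidal dose–response curves.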
A general note: Tetrazolium assays rely on reduction of a dye to a coloured formazan, in cell work by metabolically active cells.

For experiment [3], the target named is T1, Estrogen receptor (Homo sapiens) (UniProt P03372).
T1 sequence (whole entry): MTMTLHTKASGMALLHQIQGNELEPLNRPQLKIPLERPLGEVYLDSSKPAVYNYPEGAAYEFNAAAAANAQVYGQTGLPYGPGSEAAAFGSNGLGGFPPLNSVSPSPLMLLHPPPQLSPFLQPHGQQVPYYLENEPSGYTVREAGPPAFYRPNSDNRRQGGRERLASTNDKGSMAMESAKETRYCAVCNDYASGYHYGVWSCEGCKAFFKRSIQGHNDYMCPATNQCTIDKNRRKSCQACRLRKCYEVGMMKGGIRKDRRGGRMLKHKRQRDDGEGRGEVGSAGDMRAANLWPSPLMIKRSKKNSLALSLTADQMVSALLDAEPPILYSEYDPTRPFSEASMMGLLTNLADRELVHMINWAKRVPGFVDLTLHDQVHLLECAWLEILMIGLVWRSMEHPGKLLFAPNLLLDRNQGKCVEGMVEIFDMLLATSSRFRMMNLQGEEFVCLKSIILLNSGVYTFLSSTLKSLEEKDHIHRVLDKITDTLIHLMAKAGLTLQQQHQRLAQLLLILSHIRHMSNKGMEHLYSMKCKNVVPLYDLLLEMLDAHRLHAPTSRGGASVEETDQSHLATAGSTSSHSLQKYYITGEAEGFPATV
Put plainly: Displacement of [6,7-3H]17 beta-estradiol from human recombinant ER alpha assessed as relative binding affinity incubated for 18 hrs at 4 degC by radiometric binding assay relative to estradiol. The method, boiled down: as §1

Experiment [4] addresses Estrogen receptor beta (Homo sapiens) (UniProt Q92731). As to the kind of experiment: Displacement of [6,7-3H]17 beta-estradiol from human recombinant ER beta assessed as relative binding affinity incubated for 18 hrs at 4 degC by radiometric binding assay relative to estradiol. The method, boiled down: as §1
The subject of experiment [5] is MCF7. As to the kind of experiment: Estrogenic activity in human MCF7 cells assessed as increase in cell proliferation incubated for 4 days by WST-8 assay. In kind it is functional, cell-based. The settings on record: MCF7, 96 h. The method, boiled down: as §2

One may read the IC50 as the concentration at which inhibition is half-maximal. Usually EC50 stands for the concentration at which the effect is half-maximal.

Chain of Estrogen receptor beta (Homo sapiens) (Q92731 whole entry): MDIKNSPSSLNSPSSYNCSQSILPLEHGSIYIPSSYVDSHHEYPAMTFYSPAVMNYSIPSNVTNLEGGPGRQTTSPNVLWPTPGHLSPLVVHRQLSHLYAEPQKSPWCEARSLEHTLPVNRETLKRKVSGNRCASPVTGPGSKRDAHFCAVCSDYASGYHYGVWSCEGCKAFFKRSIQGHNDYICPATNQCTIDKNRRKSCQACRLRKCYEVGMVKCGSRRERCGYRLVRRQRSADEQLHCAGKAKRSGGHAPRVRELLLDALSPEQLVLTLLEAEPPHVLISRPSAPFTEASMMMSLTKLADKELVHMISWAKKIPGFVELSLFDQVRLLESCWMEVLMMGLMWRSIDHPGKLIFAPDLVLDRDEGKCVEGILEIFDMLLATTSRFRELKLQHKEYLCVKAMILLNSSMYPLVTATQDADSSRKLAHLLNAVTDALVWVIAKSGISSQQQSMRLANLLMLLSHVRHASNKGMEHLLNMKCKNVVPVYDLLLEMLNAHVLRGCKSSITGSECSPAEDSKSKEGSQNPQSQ

Take `CC1(C)CCC(C(c2ccc(O)cc2)c2ccc(O)cc2)CC1`: the Ratio in the experiment listed under Homo sapiens is 1.2. Besides, in the experiment with MCF7 [1], the Emax was determined as 72%. Also, the IC50 in the experiment with MCF7 [2] was more than 1000 nM. Further, the RBA in experiment [3] amounted to 3.64%; in experiment [4], 3.02%. Further, in the experiment on MCF7 [5], the EC50 is 68.4 nM.

For the compound `Oc1ccc(C(c2ccc(O)cc2)C2CCC(Cl)(Cl)CC2)cc1`, the Ratio in the experiment listed under Homo sapiens stood at 0.2. Besides, the Emax with MCF7 [1] came out at 78%. Also, the half-inhibitory concentration (IC50) in the experiment on MCF7 [2] was more than 1000 nM. For the same compound, the RBA in experiment [3] worked out at 0.662%; in experiment [4] it was 0.158%. Moreover, the EC50 in the experiment with MCF7 [5] is 304 nM.

For `Oc1ccc(C(c2ccc(O)cc2)C2CCCC3(C2)SCCCS3)cc1` (stereo unspecified), in the experiment listed under Homo sapiens, the Ratio was found to be 0.2. For the same compound, the Emax in the experiment on MCF7 [1] came out at 80%. The IC50 in the experiment on MCF7 [2] is more than 1000 nM. For the same compound, the RBA stood at 50.6% in experiment [3] and 8.43% in experiment [4]. Further, the EC50 in the experiment on MCF7 [5] turned out to be 0.39 nM.

With `Oc1ccc(C(c2ccc(O)cc2)C2CCCCC2)cc1`, in the experiment filed under Homo sapiens, the Ratio came to 2.3. For the same compound, the Emax in the experiment with MCF7 [1] turned out to be 79%. Also, the half-maximal inhibitory concentration (IC50) with MCF7 [2] is more than 1000 nM. The figures for the RBA in experiment [3] and in experiment [4] were 6.71% and 15.5%, respectively. Moreover, the concentration for a half-maximal effect (EC50) in the experiment with MCF7 [5] came to 54.1 nM.

As for `Oc1ccc(C(c2ccc(O)cc2)C2CCC(Br)(Br)CC2)cc1`, in the experiment listed under Homo sapiens, the Ratio turned out to be 0.2. For the same compound, in the experiment on MCF7 [1], the Emax was found to be 64%. For the same compound, in the experiment with MCF7 [2], the IC50 was more than 1000 nM. Further, the RBA in experiment [3] is 0.957%; in experiment [4], 0.18%. For the same compound, the EC50 in the experiment on MCF7 [5] is 211 nM.

Turning to `CC1(C)CCCC(C(c2ccc(O)cc2)c2ccc(O)cc2)C1` (stereo unspecified), the Ratio in the experiment filed under Homo sapiens was 0.3. The Emax in the experiment with MCF7 [1] was determined as 74%. Besides, in the experiment on MCF7 [2], the half-maximal inhibitory concentration (IC50) turned out to be 64.9 nM. Also, the RBA was 98.8% in experiment [3] and 30.7% in experiment [4]. Further, the EC50 in the experiment on MCF7 [5] came out at 2.4 nM.

With `CC1(C)CC(C(c2ccc(O)cc2)c2ccc(O)cc2)CC(C)(C)C1`, the Ratio in the experiment filed under Homo sapiens worked out at 1.2. In addition, the Emax with MCF7 [1] worked out at 32%. Also, the IC50 in the experiment with MCF7 [2] was determined as 63.1 nM. The RBA came out at 28.4% in experiment [3] and 35.2% in experiment [4].

Consider `Oc1ccc(C(c2ccc(O)cc2)C2CCC3(CC2)OCCO3)cc1`, for which the Ratio in the experiment filed under Homo sapiens amounted to 0.5. Moreover, the Emax in the experiment on MCF7 [1] amounted to 22%. In the experiment with MCF7 [2], the IC50 was more than 1000 nM. The RBA in experiment [3] amounted to 0.465%; in experiment [4], 0.219%.

As to `Oc1ccc(C(c2ccc(O)cc2)C2CCCC(Cl)(Cl)C2)cc1` (stereo unspecified), the Ratio in the experiment listed under Homo sapiens is 1. Moreover, the Emax with MCF7 [1] came to 70%. Also, in the experiment on MCF7 [2], the IC50 was more than 1000 nM. The RBA in experiment [3] is 15.3%; in experiment [4], 15.7%. The EC50 with MCF7 [5] came to 4.6 nM.

Consider `Oc1ccc(C(c2ccc(O)cc2)C2CCCC3(CCCCC3)C2)cc1` (stereo unspecified), for which the Ratio in the experiment listed under Homo sapiens was 1.3. Moreover, the Emax in the experiment with MCF7 [1] was determined as 74%. In addition, the IC50 with MCF7 [2] is more than 1000 nM. Further, the RBA in experiment [3] is 21.9%; in experiment [4] it was 29.3%. Further, the concentration for a half-maximal effect (EC50) with MCF7 [5] was found to be 0.8 nM.

On to `Oc1ccc(C(c2ccc(O)cc2)C2CCCC2)cc1`, for which the Ratio in the experiment filed under Homo sapiens came out at 3. In the experiment on MCF7 [1], the Emax came out at 69%. Further, the IC50 in the experiment on MCF7 [2] is more than 1000 nM. The RBA in experiment [3] worked out at 4.61%; in experiment [4], 13.7%. Also, the EC50 in the experiment with MCF7 [5] worked out at 48.8 nM.

For `Oc1ccc(C(c2ccc(O)cc2)C2CCCC(F)(F)C2)cc1` (stereo unspecified), the Ratio in the experiment filed under Homo sapiens is 0.7. Also, the Emax in the experiment with MCF7 [1] stood at 58%. Further, in the experiment on MCF7 [2], the IC50 came to 19.6 nM. The RBA amounted to 5.78% in experiment [3] and 4.29% in experiment [4]. Moreover, the EC50 in the experiment with MCF7 [5] amounted to 16.6 nM.

With `Oc1ccc(C(c2ccc(O)cc2)C2CCC(F)(F)CC2)cc1`, the Ratio in the experiment filed under Homo sapiens came to 1.3. The Emax in the experiment with MCF7 [1] turned out to be 80%. Further, the IC50 in the experiment with MCF7 [2] was more than 1000 nM. In addition, the RBA amounted to 2.71% in experiment [3] and 3.93% in experiment [4]. The concentration for a half-maximal effect (EC50) in the experiment on MCF7 [5] amounted to 22.5 nM.
